Measured values pooled from the literature.
PIP5K1C: Phosphatidylinositol 4-phosphate 5-kinase type-1 gamma (PIP5K1C, Homo sapiens, UniProt O60331)
MMP7: Matrilysin (MMP7, Homo sapiens, UniProt P09237)

| SMILES | target | test | system | setting | endpoint | value |
| --- | --- | --- | --- | --- | --- | --- |
| Nc1ncc(-c2nc(N3CCOCC3)nc(N3CCOCC3)n2)c(C(F)F)n1 | PIP5K1C | binding, competition with immobilised ligand | – | 10 µM | remaining binding | 100% |
| CCN1CCN(Cc2ccc(NC(=O)c3ccc(C)c(Oc4ccnc5[nH]ccc45)c3)cc2C(F)(F)F)CC1 | Serine/threonine-protein kinase 32C (STK32C, Homo sapiens, UniProt Q86UX6) | target engagement in cells, inhibitor, chemoproteomics | Huh-7 | 1 µM | inhibition | -13.4% |
| CNC(=O)[C@H](Cc1ccccc1)NC(=O)[C@H](CC(C)C)[C@H](CSc1cccs1)C(=O)NO | MMP7 | enzyme activity, inhibitor | – | 1 nM | inhibition | 31% |
| Cc1nn(C)cc1-c1nc2c(N3CCN(Cc4ccc(Cl)cc4)CC3)c(Cl)cnc2[nH]1 | PIP5K1C | binding, competition with immobilised ligand | – | 1 µM | remaining binding | 84% |
| Cc1ccc(-c2cnnc(N3CCC(c4cccc(Cl)c4)C3)n2)o1 (centres unmarked) | Inorganic pyrophosphatase (Mycobacterium tuberculosis, UniProt P9WI55) | enzyme activity, inhibitor | – | 100 µM | inhibition | 45% |
| CN(C)C(=O)COC(=O)Cc1ccc(OC(=O)c2ccc(NC(=N)N)cc2)cc1 | MMP7 | enzyme activity, inhibitor | – | 10 µM | inhibition | 2% |
| COc1ncccc1-c1cnn2ccc(N3CCN(C(=O)OC(C)C)CC3)nc12 | Serine/threonine-protein kinase/endoribonuclease IRE1 (ERN1, Homo sapiens, UniProt O75460) | binding, competition with immobilised ligand | – | 1 µM | remaining binding | 67% |
| C#Cc1n[nH]c2c(-c3cn(C(C)c4ccccn4)c(=O)[nH]c3=O)cc(F)cc12 (centres unmarked) | Mitogen-activated protein kinase kinase kinase kinase 3 (MAP4K3, Homo sapiens, UniProt Q8IVH8) | enzyme activity, inhibitor | – | 1 µM | inhibition | 9.1% |
